In one assay the test system is Plasmodium falciparum. In words: Antiplasmodial activity against Plasmodium falciparum Dd2 assessed as growth inhibition after 72 hrs by SYBR Green I dye based assay. Type of assay: functional, organism-based. The settings on record: Dd2, 72 h. The gist of the method: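 Ring-stage parasite cultures at 1% hematocrit and 1% parasitemia, grown 72 h at 37 °C with increasing drug concentrations under 5.05% CO2/4.93% O2/90.2% N2. Viability read by DNA quantitation with SYBR Green I in lysis buffer (0.4 µL dye per mL lysis buffer). IC50 from nonlinear regression curve fitting.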

A further assay has as its system A2780. The assay is described as follows: Antiproliferative activity against human A2780 cells after […] by Alamar Blue assay. The class given is functional, cell-based.
Assay [1] concerns A2058. In words: Antiproliferative activity against human A2058 cells after 96 hrs by CellTitre-Glo luminescent assay. The class given is functional, cell-based. The settings on record: A2058, 96 h.
A short description of assay [2]: Antiproliferative activity against human H522-T1 cells after 96 hrs by CellTitre-Glo luminescent assay. Type of assay: functional, cell-based. The following applies: H522-T1, 96 h.
Assay [3] deals with A2058. In words: Selectivity ratio of IC50 for human A2780 cells to IC50 for human A2058 cells. The class given is functional.

For the molecule `Cn1c(=O)/c(=C/c2ccccc2)[nH]c(=O)/c1=C/c1ccccc1`, the IC50 in the assay with Plasmodium falciparum came out at 6570 nM.
Same read-out and setting: with `C=C1NC(=O)[C@H]([C@H](C)OC)N(C)C1=O` the figure was 50000 nM.
With `CC[C@H]1C[C@@H]2CC[C@@H](O2)[C@@H](C)C(=O)O[C@H](C)C[C@H]2CC[C@H](O2)[C@H](C)C(=O)O[C@@H](CC)C[C@@H]2CC[C@@H](O2)[C@@H](C)C(=O)O[C@H](C)C[C@H]2CC[C@H](O2)[C@H](C)C(=O)O1` [DINACTIN], the IC50 in the assay with A2780 was determined as 260 nM; in the assay on A2058 [1], 20 nM; in assay [2], 10 nM. In addition, the “Ratio IC50” value with A2058 [3] amounted to 13.
Turning to `CC[C@H]1C[C@@H]2CC[C@@H](O2)[C@@H](C)C(=O)O[C@H](C)C[C@H]2CC[C@H](O2)[C@H](C)C(=O)O[C@@H](C)C[C@@H]2CC[C@@H](O2)[C@@H](C)C(=O)O[C@H](C)C[C@H]2CC[C@H](O2)[C@H](C)C(=O)O1` [MONACTIN], the IC50 with A2780 was 130 nM; with A2058 [1], 20 nM; in assay [2], 10 nM. In the assay on A2058 [3], the “Ratio IC50” value came out at 6.5.
On to `C[C@@H]1C[C@H]2CC[C@H](O2)[C@H](C)C(=O)O[C@@H](C)C[C@@H]2CC[C@@H](O2)[C@@H](C)C(=O)O[C@H](C)C[C@H]2CC[C@@H](O2)[C@H](C)C(=O)O[C@@H](C)C[C@@H]2CC[C@@H](O2)[C@@H](C)C(=O)O1` [NONACTIN], for which the IC50 in the assay with A2780 came to 160 nM; in the assay with A2058 [1], 260 nM; in assay [2] it was 190 nM.

The values above are taken from ChEMBL document CHEMBL3632503, “Antiproliferative and antiplasmodial compounds from selected Streptomyces species” (Bioorg Med Chem Lett, 2015).
